Measured values from different studies.
Protocols differ between the studies behind these lines.
CDK7: Cyclin-dependent kinase 7 (CDK7, Homo sapiens, UniProt P50613)
CDK7 with cyclin H: Cyclin-dependent kinase 7, with cyclin H (CDK7, Homo sapiens, UniProt P50613)

For `CCS(=O)(=O)c1cc2cc(C[C@@](O)(CC(C)(C)c3ccc(F)cc3C(N)=O)C(F)(F)F)[nH]c2cn1`, the remaining binding was 99% (CDK7; cell-free assay; competition with immobilised ligand; 1 µM).
For `CCCCCC[C@@H](C)/C=C(C)/C=C/C(=O)N[C@H]1CC2(O[C@H]1O)[C@@H]1O[C@@H]1C(=O)[C@@H]1O[C@@H]12` (stereo partly shown), the inhibition was -18.5% (CDK7 with cyclin H; enzyme activity; inhibitor; ADP detection; 10 µM).
`CCN(CC)CCNC(=O)c1c(C)[nH]c(/C=C2\C(=O)Nc3ccc(F)cc32)c1C` gave a remaining signal of 73.4% (CDK7 with cyclin H; cell-free assay; 0.5 µM).
The inhibition of `O=c1cc(-c2ccccc2)oc2c1ccc1ccccc12` is reported as 29.9% (CDK7 with cyclin H; enzyme activity; inhibitor; ADP detection; 10 µM).
The remaining activity of `O=C(Nc1cnn(-c2csc(C(=O)NC3COC3)c2)c1)Nc1c(F)cccc1Cl` is reported as 95.8% (CDK7 with cyclin H; enzyme activity; inhibitor; 5 µM).
`Cc1cnc(NC2CCOCC2)nc1-n1cnc(C(=O)NC(CN)c2cc(F)cc(Cl)c2)c1` (stereo not shown) gave a remaining activity of 16% (CDK7; enzyme activity; inhibitor; radiometric; 1 µM).
`CO[C@@H](C)c1c(Nc2ccc([C@H](N(C)C(=O)C3CCS(=O)(=O)CC3)C(F)(F)F)cc2)cnc2cc(Cl)nn12` gave a remaining binding of 100% (CDK7; cell-free assay; competition with immobilised ligand; 1 µM).
The inhibition of `Cn1cc2c3ccccc3nc-2c2ccccc21` is reported as 38.3% (CDK7 with cyclin H; enzyme activity; inhibitor; ADP detection; 10 µM).
For `Cc1cc(NC(=O)c2cccc3cc(-c4cccc5[nH]nc(N)c45)ccc23)ccc1F`, the activity vs control was 117% (CDK7; enzyme activity; inhibitor; 0.1 µM).
`CNC(=O)c1cc(Oc2ccc(NC(=O)Nc3ccc(Cl)c(C(F)(F)F)c3)cc2)ccn1` gave an inhibition of -36% (CDK7 with cyclin H; enzyme activity; inhibitor; 10 µM).
`CN(c1ccnc(CNc2nc(Nc3ccc4c(c3)CC(=O)N4)ncc2C(F)(F)F)n1)S(C)(=O)=O` gave a remaining binding of 3.5% (CDK7; cell-free assay; competition with immobilised ligand; 1 µM).
With `COc1cc2oc(-c3ccccc3)cc(=O)c2c(OC)c1OC` the inhibition was 22.4% (CDK7 with cyclin H; enzyme activity; inhibitor; ADP detection; 10 µM).
`NS(=O)(=O)c1cc(NC(=O)Cc2ccccc2)ccc1Oc1cccc(Cl)c1` has a remaining binding of 64% (CDK7; cell-free assay; competition with immobilised ligand; 1 µM).
With `Oc1ccc(-c2nc(-c3ccncc3)c(-c3ccc(F)cc3)[nH]2)cc1` the remaining signal was 99.4% (CDK7 with cyclin H; cell-free assay; 0.5 µM).
`Cc1c(NC(=O)c2cc(C(N)=O)nc3cc(F)ccc23)c(C(F)(F)F)nn1Cc1ccc(C(C)(C)C)cc1` gave a remaining binding of 100% (CDK7; cell-free assay; competition with immobilised ligand; 1 µM).
`O=C1C[C@@H](c2ccc(O)cc2)Oc2cc(O)cc(O)c21` has an inhibition of 3.7% (CDK7 with cyclin H; enzyme activity; inhibitor; ADP detection; 10 µM).
